Experiments:
Candida parapsilosis [1] = test: Inhibition of Candida parapsilosis ATCC 22019 growth for 48 hours in vitro.; type: functional
Method in brief: (§1)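 NCCLS M27-A broth microdilution in RPMI 1640 with L-glutamine and 0.165 M MOPS, pH 7.0. Isolates kept on Sabouraud dextrose agar. Inoculum 5 × 10^3 cfu/mL final. Compounds were diluted in DMSO (≤2% final) and tested in 2-fold dilutions of 1000–0.24 µmol/L. Incubation at 35 °C, OD540 read at 24 and 48 h. MIC = 80% growth inhibition versus control; assays run twice in duplicate.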

Candida parapsilosis [2] = test: Inhibition of Candida parapsilosis ATCC 22019 growth for 24 hours in vitro.; type: functional; method in brief: as §1
Candida tropicalis [3] = test: Inhibition of Candida tropicalis 156 growth for 24 hours in vitro.; type: functional; method in brief: as §1
[4] = Inhibition of Trichophyton mentagrophytes 445 growth for 120 hours in vitro.; type: functional, Arthroderma benhamiae
Method in brief: (§2)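 Dermatophyte grown in MOPS-buffered (0.165 M, pH 7.0) RPMI 1640 containing L-glutamine, in an M27-A microdilution format. Inoculum 5 × 10^3 cfu/mL final. Compounds from DMSO stocks (≤2% final), 2-fold dilutions 1000–0.24 µmol/L. Incubated at 35 °C, growth judged visually at 72 and 120 h. MIC endpoint is 80% inhibition relative to control; measured twice in duplicate.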

Candida albicans [5] = test: Inhibition of Candida albicans ATCC 90028 for 48 hours in vitro.; type: functional; method in brief: as §1
Trichosporon beigelii [6] = test: Inhibition of Trichosporon beigelli 1188 for 24 hours in vitro.; type: functional
Method in brief: (§3)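 Microdilution following NCCLS M27-A. Medium: RPMI 1640 with L-glutamine, 0.165 M MOPS, pH 7.0. Final inoculum 5 × 10^3 cfu/mL. Compounds dissolved in DMSO, final ≤2%, serially halved from 1000 to 0.24 µmol/L. Incubated at 35 °C and read at 24 and 48 h. MIC defined as 80% inhibition of control growth; run twice in duplicate.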

Lichtheimia corymbifera [7] = test: In vitro inhibition of Absidia corymbifera 272 growth for 48 hours.; type: functional
Method in brief: (§4)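 Filamentous isolates tested by microdilution per NCCLS M27-A in RPMI 1640 plus L-glutamine, buffered with 0.165 M MOPS to pH 7.0. Final inoculum 5 × 10^3 cfu/mL. Compounds in DMSO (final ≤2%), 2-fold series over 1000–0.24 µmol/L. Plates held at 35 °C and read visually after 24 and 48 h. MIC taken as 80% inhibition of control growth; determined twice in duplicate.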

Candida tropicalis [8] = test: Inhibition of Candida tropicalis 156 growth for 48 hours in vitro.; type: functional; method in brief: as §1
Aspergillus fumigatus [9] = test: Inhibition of Aspergillus fumigatus 231 growth for 48 hours in vitro.; type: functional; method in brief: as §4
Candida albicans [10] = test: Inhibition of Candida albicans ATCC 90028 for 24 hours in vitro.; type: functional; method in brief: as §1
Trichosporon beigelii [11] = test: Inhibition of Trichosporon beigelli 1188 for 48 hours in vitro.; type: functional; method in brief: as §3
Pichia kudriavzevii [12] = test: Inhibition of Candida krusei ATCC 6258 growth for 24 hours in vitro.; type: functional; method in brief: as §1
Candida albicans [13] = test: Inhibition of Candida albicans ATCC 44859 growth for 48 hours in vitro.; type: functional; method in brief: as §1
Clavispora lusitaniae [14] = test: Inhibition of Candida lusitaniae 2446/I growth for 24 hours in vitro.; type: functional; method in brief: as §1
[15] = Inhibition of Trichophyton mentagrophytes 445 growth for 72 hours in vitro.; type: functional, Arthroderma benhamiae; method in brief: as §2
Nakaseomyces glabratus [16] = test: Inhibition of Candida glabrata 20/I growth for 48 hours in vitro.; type: functional; method in brief: as §1
Pichia kudriavzevii [17] = test: Inhibition of Candida krusei ATCC 6258 growth for 48 hours in vitro.; type: functional; method in brief: as §1
Aspergillus fumigatus [18] = test: Inhibition of Aspergillus fumigatus 231 growth for 24 hours in vitro.; type: functional; method in brief: as §4
Pichia kudriavzevii [19] = test: Inhibition of Candida krusei E28 growth for 24 hours in vitro.; type: functional; method in brief: as §1
Nakaseomyces glabratus [20] = test: Inhibition of Candida glabrata 20/I growth for 24 hours in vitro.; type: functional; method in brief: as §1
Pichia kudriavzevii [21] = test: Inhibition of Candida krusei E28 growth for 48 hours in vitro.; type: functional; method in brief: as §1
Candida albicans [22] = test: Inhibition of Candida albicans ATCC 44859 growth for 24 hours in vitro.; type: functional; method in brief: as §1
Clavispora lusitaniae [23] = test: Inhibition of Candida lusitaniae 2446/I growth for 48 hours in vitro.; type: functional; method in brief: as §1
Lichtheimia corymbifera [24] = test: In vitro inhibition of Absidia corymbifera 272 growth for 24 hours.; type: functional; method in brief: as §4
[25] = Lodderomyces parapsilosis, ATCC 22019, 48 h, read-out: MIC
[26] = Lodderomyces parapsilosis, ATCC 22019, 24 h, read-out: MIC
[27] = Candida tropicalis, 24 h, read-out: MIC
[28] = Trichophyton benhamiae, 120 h, read-out: MIC
[29] = Candida albicans, ATCC 90028, 48 h, read-out: MIC
[30] = Trichosporon beigelii, 24 h, read-out: MIC
[31] = Lichtheimia corymbifera, 48 h, read-out: MIC
[32] = Candida tropicalis, 48 h, read-out: MIC
[33] = Aspergillus fumigatus, 48 h, read-out: MIC
[34] = Candida albicans, ATCC 90028, 24 h, read-out: MIC
[35] = Trichosporon beigelii, 48 h, read-out: MIC
[36] = Pichia kudriavzevii, ATCC 6258, 24 h, read-out: MIC
[37] = Candida albicans, ATCC 44859, 48 h, read-out: MIC
[38] = Clavispora lusitaniae, 24 h, read-out: MIC
[39] = Trichophyton benhamiae, 72 h, read-out: MIC
[40] = Nakaseomyces glabratus, 48 h, read-out: MIC
[41] = Pichia kudriavzevii, ATCC 6258, 48 h, read-out: MIC
[42] = Aspergillus fumigatus, 24 h, read-out: MIC
[43] = Pichia kudriavzevii, 24 h, read-out: MIC
[44] = Nakaseomyces glabratus, 24 h, read-out: MIC
[45] = Pichia kudriavzevii, 48 h, read-out: MIC
[46] = Candida albicans, ATCC 44859, 24 h, read-out: MIC
[47] = Clavispora lusitaniae, 48 h, read-out: MIC
[48] = Lichtheimia corymbifera, 24 h, read-out: MIC

Measured: MIC

CC(=O)OCC1C=C(c2cccc(Cl)c2)C(=O)O1 (configuration not stated)
15.6 µM: Candida tropicalis [8]; [32] | Trichosporon beigelii [11]; [35]
3.91 µM: Trichosporon beigelii [6]; [30] | Aspergillus fumigatus [9]; [33] | Candida albicans [10]; [34] | Pichia kudriavzevii [12]; [36] | Candida albicans [13]; [37] | Clavispora lusitaniae [14]; [38] | Lichtheimia corymbifera [24]; [48]
1.95 µM: [4]; [28] | [15]; [39] | Aspergillus fumigatus [18]; [42]
7.81 µM: Candida parapsilosis [1]; [25] | Candida parapsilosis [2]; [26] | Candida tropicalis [3]; [27] | Candida albicans [5]; [29] | Lichtheimia corymbifera [7]; [31] | Pichia kudriavzevii [17]; [41] | Pichia kudriavzevii [19]; [43] | Pichia kudriavzevii [21]; [45] | Clavispora lusitaniae [23]; [47]
0.98 µM: Nakaseomyces glabratus [16]; [40] | Candida albicans [22]; [46]
< 0.98 µM: Nakaseomyces glabratus [20]; [44]

CC(C)(C)C(=O)OCC1C=C(c2ccc(Cl)c(Cl)c2)C(=O)O1 (stereo in doubt; 2c)
7.81 uM l-1: Candida tropicalis [8] | Trichosporon beigelii [11] | Pichia kudriavzevii [12] | Pichia kudriavzevii [21] | Lichtheimia corymbifera [24]
31.25 uM l-1: Pichia kudriavzevii [17]
0.49 uM l-1: [4]
0.24 uM l-1: [15]
0.49 µM: Nakaseomyces glabratus [20] | Candida albicans [22]
0.98 uM l-1: Nakaseomyces glabratus [16]
1.95 uM l-1: Trichosporon beigelii [6] | Candida albicans [10] | Candida albicans [13] | Clavispora lusitaniae [14] | Aspergillus fumigatus [18]
1.95 µM: Candida albicans [5]
3.91 uM l-1: Candida parapsilosis [1] | Candida parapsilosis [2] | Candida tropicalis [3] | Aspergillus fumigatus [9] | Pichia kudriavzevii [19] | Clavispora lusitaniae [23]
15.63 uM l-1: Lichtheimia corymbifera [7]

O=C1OC(COC(=O)c2ccc(Cl)cc2)C=C1c1ccc(Cl)c(Cl)c1 (configuration not stated)
1.95 µM: Candida parapsilosis [2]; [26] | Candida tropicalis [3]; [27] | Trichosporon beigelii [6]; [30] | Candida albicans [10]; [34] | Candida albicans [13]; [37] | Clavispora lusitaniae [14]; [38]
15.6 µM: Lichtheimia corymbifera [24]; [48]
0.12 µM: Candida albicans [22]; [46]
31.2 µM: Lichtheimia corymbifera [7]; [31]
0.98 µM: [4]; [28] | [15]; [39] | Nakaseomyces glabratus [16]; [40] | Aspergillus fumigatus [18]; [42] | Nakaseomyces glabratus [20]; [44]
7.81 µM: Trichosporon beigelii [11]; [35] | Pichia kudriavzevii [17]; [41] | Pichia kudriavzevii [21]; [45]
3.91 µM: Candida parapsilosis [1]; [25] | Candida albicans [5]; [29] | Candida tropicalis [8]; [32] | Aspergillus fumigatus [9]; [33] | Pichia kudriavzevii [12]; [36] | Pichia kudriavzevii [19]; [43] | Clavispora lusitaniae [23]; [47]
